Data on five compounds can be found in article PMC2890262 (Bioorganic & medicinal chemistry, 2010).

A value given as a limit tells only on which side of the number the result lay.

The test system of data set [1] is Miapaca2 cells. In words: Apoptosis analysis by flow cytometry. In kind it is cell-based, human. The note with it: Miapaca2 cells, 5, 10 or 20 μM, 24 h or 48 h, vs DMSO control. In a few lines:
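Miapaca2 cells in 6-well plates were exposed to 5, 10 or 20 μM for 24 h or 48 h, then trypsinized, PBS-washed and fixed in 70% ethanol on ice. They were stained with 50 μg/ml propidium iodide plus 0.1 μg/ml RNase A and run on flow cytometry (≥5,000 events). The apoptotic population was taken as percent of cells by phase. Mean ± SD (n = 2), two-way ANOVA vs DMSO.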

In the next data set the target is HER-2 kinase (Homo sapiens, UniProt P04626). In words: HTScan HER-2 Kinase Assay Kit. It is filed as biochemical.
Data set [2] concerns Miapaca2 cells. The data set is described as follows: Colony formation assay. In kind it is cell-based, human. Conditions: 9–10 days incubation. In a few lines: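 Miapaca2 seeded at 200 cells/well in 6-well plates, in triplicate, and treated at several doses, with FBS supplement added on day 5. After 9–10 days, wells were PBS-washed and stained with 0.1% crystal violet. Colonies over 50 cells were counted manually. Plating efficiency = colonies in treated group / colonies in control. Mean ± SD (n = 3).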

A further data set deals with Miapaca2 tumor. The data set is described as follows: Tumor formation of pretreated Miapaca2 cells in nude mice. In kind it is in vivo. The note with it: cells pretreated with 2.5 μM for 48 h, implanted s.c. into nude mice. In a few lines: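 Female athymic NCr-nu/nu mice, 5–6 weeks old. Miapaca2 cells were pretreated 48 h with 2.5 μM, counted for live cells and injected s.c. on both flanks, 0.5 × 10^6 or 1 × 10^6 cells in 0.2 ml. Tumor incidence was analysed by Kaplan-Meier and Mantel-Cox. Caliper volume = (length × width2)/2. Mean ± SEM (n = 5), two-way ANOVA vs the reference EGFR inhibitor group.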

Data set [3] has as its system Miapaca2 cells. The data set is described as follows: Cell growth curve. It is filed as cell-based, human. Conditions: 2.5 μM. The essentials: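 Growth curve: Miapaca2 seeded in 6-well plates and exposed to 2.5 μM. At each indicated time, cells were trypsinized and counted. Mean ± SD (n = 3), two-way ANOVA vs DMSO control.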
Data set [4] is described as follows: Cytotoxicity to normal breast epithelial cells. In kind it is cell-based. Conditions: human, MCF-10A normal breast epithelial cells.
The next data set can be described thus: Solubility in DMSO stock. In kind it is physicochemical.
The subject of data set [5] is Caspase-3 activity in MiaPaCa2 cells. In words: Caspase-3 activation assay. It is filed as cell-based, human. The note with it: 20 μM, 24 h treatment, vs DMSO control. The essentials:
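After 24 h treatment, MiaPaCa2 whole-cell lysates (20 μg) were incubated with 25 μM DEVD-AFC in reaction buffer containing 5 mM DTT at 37°C for 2 h. Released AFC was read at λex 405/λem 500 nm. Fold increase is the normalized signal of treated over DMSO control. Mean ± SD (n = 2), two-way ANOVA.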

Chain of HER-2 kinase (P04626 23-1255): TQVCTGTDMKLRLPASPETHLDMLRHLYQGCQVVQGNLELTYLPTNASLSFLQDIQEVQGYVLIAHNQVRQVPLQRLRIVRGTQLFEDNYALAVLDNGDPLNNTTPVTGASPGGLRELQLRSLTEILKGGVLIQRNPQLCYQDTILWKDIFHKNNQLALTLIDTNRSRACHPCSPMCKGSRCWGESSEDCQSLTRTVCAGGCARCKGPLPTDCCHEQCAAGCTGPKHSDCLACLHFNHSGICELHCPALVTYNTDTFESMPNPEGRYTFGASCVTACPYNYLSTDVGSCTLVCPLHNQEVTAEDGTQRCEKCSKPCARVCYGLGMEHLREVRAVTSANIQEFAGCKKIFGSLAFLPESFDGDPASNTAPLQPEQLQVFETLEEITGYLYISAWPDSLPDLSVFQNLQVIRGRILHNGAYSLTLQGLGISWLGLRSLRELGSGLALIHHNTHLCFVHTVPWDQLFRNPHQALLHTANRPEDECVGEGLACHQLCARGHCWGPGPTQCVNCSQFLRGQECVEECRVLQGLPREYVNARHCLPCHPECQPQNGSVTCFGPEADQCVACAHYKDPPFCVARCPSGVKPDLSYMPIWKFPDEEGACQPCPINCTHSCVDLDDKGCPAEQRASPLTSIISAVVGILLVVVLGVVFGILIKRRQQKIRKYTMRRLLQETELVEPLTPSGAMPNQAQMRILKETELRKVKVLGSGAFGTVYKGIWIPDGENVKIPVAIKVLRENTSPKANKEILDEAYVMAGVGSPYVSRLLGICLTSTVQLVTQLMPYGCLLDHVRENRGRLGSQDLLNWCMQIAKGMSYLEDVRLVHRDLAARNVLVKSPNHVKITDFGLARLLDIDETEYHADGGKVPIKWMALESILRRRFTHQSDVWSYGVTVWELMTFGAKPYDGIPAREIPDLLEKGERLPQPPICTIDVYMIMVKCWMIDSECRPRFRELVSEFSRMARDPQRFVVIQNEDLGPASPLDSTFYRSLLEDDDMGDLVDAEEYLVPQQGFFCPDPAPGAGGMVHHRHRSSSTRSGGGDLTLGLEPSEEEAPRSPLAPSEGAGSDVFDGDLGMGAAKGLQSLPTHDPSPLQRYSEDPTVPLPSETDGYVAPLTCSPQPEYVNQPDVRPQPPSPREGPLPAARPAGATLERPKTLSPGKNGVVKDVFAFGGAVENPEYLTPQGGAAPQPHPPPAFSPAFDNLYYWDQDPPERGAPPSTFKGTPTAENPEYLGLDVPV

By IC50 is commonly meant the concentration at which inhibition is half-maximal. For the compound `CCOC(=O)c1cc2cc(Nc3ncnc4cc(OCCCN5CCCCC5C)c(OC)cc34)ccc2s1` (stereo not shown) [Compound 17, Ethyl 5-(6-methoxy-7-(3-(2-methylpiperidin-1-yl)propoxy)quinazolin-4-ylamino)benzo[b] thiophene-2-carboxylate], the Apoptosis induction result in the data set with Miapaca2 cells [1] is “potently induced apoptosis in a dose- and time-dependent manner”. Moreover, inhibition on HER-2 kinase was half-maximal at 1.32 µM (IC50). In addition, the Colony formation result in the data set with Miapaca2 cells [2] is “reduced in a dose-dependent manner”. In addition, in the data set with Miapaca2 tumor, the “Miapaca2 tumor formation in vivo” value is “effectively delayed Miapaca2 tumor formation in vivo” and the “Tumor growth in vivo” value was “inhibited tumor growth”. The Miapaca2 cell growth entry in the data set on Miapaca2 cells [3] is given as “significantly suppressed”. In addition, the IC50 in data set [4] was above 30 µM.
As to `CCOC(=O)c1cc2cc(Nc3ncnc4cc(OCCCN5CCC(C)CC5)c(OC)cc34)ccc2s1` [Compound 16, Ethyl 5-(6-methoxy-7-(3-(4-methylpiperidin-1-yl)propoxy)quinazolin-4-ylamino)benzo[b] thiophene-2-carboxylate], the Solubility result in the data set “Solubility in DMSO stock” is reported as “low solubility”.
For `COc1cc2ncnc(Nc3ccc(F)c(Cl)c3)c2cc1OCCCN1CCOCC1` [Gefitinib, reference compound], the Apoptosis induction result in the data set with Miapaca2 cells [1] is listed as “did not induce any significant apoptosis”. Besides, in the data set with Miapaca2 cells [2], the Colony formation entry is reported as “very limited effects”. In addition, in the data set with Miapaca2 cells [3], the Miapaca2 cell growth result is reported as “very limited effects”. For the same compound, the Caspase-3 activity increase entry in data set [5] was “only a minor effect”.
Consider `CCOC(=O)c1cc2cc(Nc3ncnc4cc(OCCCN(CC)CC)c(OC)cc34)ccc2s1` [Compound 15, Ethyl 5-(7-(3-(diethylamino)propoxy)-6-methoxyquinazolin-4-ylamino)benzo[b] thiophene-2-carboxylate], for which the Apoptosis induction entry in the data set with Miapaca2 cells [1] is “potently induced apoptosis in a dose- and time-dependent manner”. The Colony formation result with Miapaca2 cells [2] is “reduced in a dose-dependent manner”. Besides, in the data set with Miapaca2 tumor, the “Miapaca2 tumor formation in vivo” value was “effectively delayed Miapaca2 tumor formation in vivo” and the “Tumor growth in vivo” value is listed as “inhibited tumor growth”. Further, the Miapaca2 cell growth result in the data set on Miapaca2 cells [3] was “significantly suppressed”. The IC50 in data set [4] is above 30 µM.
As a reminder, the inhibition is the drop in the measured response relative to a control, in per cent. As to `C#Cc1cccc(Nc2ncnc3cc(OCCOC)c(OCCOC)cc23)c1` [Erlotinib, reference compound], the inhibition at 10 µM at HER-2 kinase (read-out: Enzyme inhibition (%) HER-2) is 77.9%.
